Reference: ChEMBL document CHEMBL3352666, “Human Toll-like receptor 8-selective agonistic activities in 1-alkyl-1H-benzimidazol-2-amines” (J Med Chem, 2014)
Active and inactive are the calls of the source. The rule behind the calls is not given here.

Experiments:
Toll-like receptor 8 = molecular target: T1, Toll-like receptor 8 (Homo sapiens, UniProt Q9NR97); assay: Agonist activity at human TLR8 stably expressed in HEK293 cells co-expressing secreted alkaline phosphatase assessed as NF-kappaB induction by liquid handler-assisted reporter gene assay; assay type: cell-based
T1 sequence (Q9NR97 whole entry): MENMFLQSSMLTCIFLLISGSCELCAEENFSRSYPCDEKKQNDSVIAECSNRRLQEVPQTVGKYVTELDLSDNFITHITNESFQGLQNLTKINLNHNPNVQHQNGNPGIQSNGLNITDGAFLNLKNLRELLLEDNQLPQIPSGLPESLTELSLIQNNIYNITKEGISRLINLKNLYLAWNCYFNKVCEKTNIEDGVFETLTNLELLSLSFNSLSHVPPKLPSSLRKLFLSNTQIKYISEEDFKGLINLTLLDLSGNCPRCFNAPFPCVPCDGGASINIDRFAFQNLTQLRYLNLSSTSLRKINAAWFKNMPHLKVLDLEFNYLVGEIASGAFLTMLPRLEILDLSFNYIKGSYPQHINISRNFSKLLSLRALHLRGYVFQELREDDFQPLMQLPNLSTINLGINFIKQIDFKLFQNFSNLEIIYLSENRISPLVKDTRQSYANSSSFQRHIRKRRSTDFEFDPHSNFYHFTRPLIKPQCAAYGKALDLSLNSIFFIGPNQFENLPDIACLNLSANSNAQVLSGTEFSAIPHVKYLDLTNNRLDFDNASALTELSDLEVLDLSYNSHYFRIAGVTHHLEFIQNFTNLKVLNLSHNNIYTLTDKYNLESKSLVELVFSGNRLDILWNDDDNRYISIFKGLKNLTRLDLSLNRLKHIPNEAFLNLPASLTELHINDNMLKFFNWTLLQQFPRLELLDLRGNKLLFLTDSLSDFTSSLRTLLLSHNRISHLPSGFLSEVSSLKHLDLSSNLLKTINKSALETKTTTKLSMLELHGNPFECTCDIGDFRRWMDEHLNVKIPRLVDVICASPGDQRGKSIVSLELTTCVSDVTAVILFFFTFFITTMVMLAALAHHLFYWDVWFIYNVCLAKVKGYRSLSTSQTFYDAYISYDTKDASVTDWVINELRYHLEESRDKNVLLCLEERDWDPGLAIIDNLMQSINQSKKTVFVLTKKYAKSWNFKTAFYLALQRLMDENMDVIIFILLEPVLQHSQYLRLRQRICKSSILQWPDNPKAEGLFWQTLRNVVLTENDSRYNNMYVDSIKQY
How it was run: (§1)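 HEK293 reporter cells stably co-transfected with the respective human TLR or NOD receptor plus NF-κB/AP-1-driven secreted alkaline phosphatase, kept in selection medium. About 10^5 cells/ml were incubated with graded concentrations of test compound in 384-well format. Supernatant sAP was read colorimetrically at 620 nm with an alkaline phosphatase-specific chromogen in detection medium.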

[1] = molecular target: Toll-like receptor 5 (Homo sapiens) (UniProt O60602); assay: Agonist activity at human TLR5 stably expressed in HEK293 cells co-expressing secreted alkaline phosphatase assessed as NF-kappaB induction by liquid handler-assisted reporter gene assay; assay type: cell-based; how it was run: as §1
[2] = molecular target: T2, Nucleotide-binding oligomerization domain-containing protein 1 (Homo sapiens) (UniProt Q9Y239); assay: Agonist activity at human NOD1 stably expressed in HEK293 cells co-expressing secreted alkaline phosphatase assessed as NF-kappaB induction by liquid handler-assisted reporter gene assay; assay type: cell-based; how it was run: as §1
T2 sequence (whole entry): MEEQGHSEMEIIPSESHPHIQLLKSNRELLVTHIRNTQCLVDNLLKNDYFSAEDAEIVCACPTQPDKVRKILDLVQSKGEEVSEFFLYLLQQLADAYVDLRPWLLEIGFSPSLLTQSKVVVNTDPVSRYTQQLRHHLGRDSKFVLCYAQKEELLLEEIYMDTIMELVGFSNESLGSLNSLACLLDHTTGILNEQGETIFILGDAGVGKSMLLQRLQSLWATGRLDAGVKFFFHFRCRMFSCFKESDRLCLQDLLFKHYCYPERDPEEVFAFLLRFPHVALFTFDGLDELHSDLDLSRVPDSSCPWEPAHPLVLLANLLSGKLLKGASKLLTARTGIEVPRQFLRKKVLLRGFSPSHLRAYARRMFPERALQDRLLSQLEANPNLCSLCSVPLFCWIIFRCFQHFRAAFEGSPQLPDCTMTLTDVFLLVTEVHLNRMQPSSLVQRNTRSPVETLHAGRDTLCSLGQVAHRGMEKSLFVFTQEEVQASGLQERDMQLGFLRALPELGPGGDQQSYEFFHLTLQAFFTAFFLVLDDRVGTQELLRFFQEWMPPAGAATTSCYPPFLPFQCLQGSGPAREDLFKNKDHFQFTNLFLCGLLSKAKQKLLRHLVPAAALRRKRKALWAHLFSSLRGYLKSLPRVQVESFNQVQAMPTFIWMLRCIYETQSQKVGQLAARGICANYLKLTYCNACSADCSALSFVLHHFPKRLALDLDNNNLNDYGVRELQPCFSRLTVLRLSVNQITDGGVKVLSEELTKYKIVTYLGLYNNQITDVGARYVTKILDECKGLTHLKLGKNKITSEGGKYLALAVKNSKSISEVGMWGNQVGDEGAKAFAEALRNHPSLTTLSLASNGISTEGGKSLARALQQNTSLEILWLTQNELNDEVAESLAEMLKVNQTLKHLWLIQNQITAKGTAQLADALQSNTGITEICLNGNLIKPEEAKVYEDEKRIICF

[3] = molecular target: Nucleotide-binding oligomerization domain-containing protein 2 (Homo sapiens, UniProt Q9HC29); assay: Antagonist activity at human NOD2 stably expressed in HEK293 cells co-expressing secreted alkaline phosphatase assessed as NF-kappaB induction by liquid handler-assisted reporter gene assay; assay type: cell-based
[4] = molecular target: T3, Nucleotide-binding oligomerization domain-containing protein 1 (Homo sapiens, UniProt Q9Y239); assay: Antagonist activity at human NOD1 stably expressed in HEK293 cells co-expressing secreted alkaline phosphatase assessed as NF-kappaB induction by liquid handler-assisted reporter gene assay; assay type: cell-based
T3 sequence (Q9Y239 whole entry): T2 sequence (whole entry)

[5] = Upregulation of CD69 expression in human NK cells at 0.1 to 10 ug/ml measured after overnight incubation by flow cytometry; assay type: functional, cell-based
How it was run: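 Heparin-anticoagulated whole blood from healthy volunteers was stimulated with graded concentrations at 37 °C overnight. It was then stained 30 min at 37 °C in the dark with CD3-PE, CD56-APC and CD69-PE-Cy7, followed by one-step erythrocyte lysis and fixation. NK cells were gated as CD3-CD56+ from 100,000 events. Values are means of duplicates from a representative experiment.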

[6] = molecular target: T4, Toll-like receptor 8 (Homo sapiens) (UniProt Q9NR97); assay: Induction of TLR8-mediated IFN-gamma in human PBMC after 12 hrs by immunoassay
T4 sequence (whole entry): T1 sequence (Q9NR97 whole entry)
How it was run: (§2)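 Fresh PBMCs were isolated from venous blood on Ficoll-Hypaque gradients and plated at 10^5 cells in 100 µL per well. They were stimulated 12 h with graded compound concentrations. Centrifuged supernatants were assayed in duplicate by multiplexed analyte-specific cytokine bead array.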

[7] = molecular target: T4, Toll-like receptor 8 (Homo sapiens); assay: Induction of TLR8-mediated IL-12p40 in human PBMC after 12 hrs by immunoassay; how it was run: as §2

Sequence of Toll-like receptor 5 (Homo sapiens) (O60602 whole entry, the tested form may be a part): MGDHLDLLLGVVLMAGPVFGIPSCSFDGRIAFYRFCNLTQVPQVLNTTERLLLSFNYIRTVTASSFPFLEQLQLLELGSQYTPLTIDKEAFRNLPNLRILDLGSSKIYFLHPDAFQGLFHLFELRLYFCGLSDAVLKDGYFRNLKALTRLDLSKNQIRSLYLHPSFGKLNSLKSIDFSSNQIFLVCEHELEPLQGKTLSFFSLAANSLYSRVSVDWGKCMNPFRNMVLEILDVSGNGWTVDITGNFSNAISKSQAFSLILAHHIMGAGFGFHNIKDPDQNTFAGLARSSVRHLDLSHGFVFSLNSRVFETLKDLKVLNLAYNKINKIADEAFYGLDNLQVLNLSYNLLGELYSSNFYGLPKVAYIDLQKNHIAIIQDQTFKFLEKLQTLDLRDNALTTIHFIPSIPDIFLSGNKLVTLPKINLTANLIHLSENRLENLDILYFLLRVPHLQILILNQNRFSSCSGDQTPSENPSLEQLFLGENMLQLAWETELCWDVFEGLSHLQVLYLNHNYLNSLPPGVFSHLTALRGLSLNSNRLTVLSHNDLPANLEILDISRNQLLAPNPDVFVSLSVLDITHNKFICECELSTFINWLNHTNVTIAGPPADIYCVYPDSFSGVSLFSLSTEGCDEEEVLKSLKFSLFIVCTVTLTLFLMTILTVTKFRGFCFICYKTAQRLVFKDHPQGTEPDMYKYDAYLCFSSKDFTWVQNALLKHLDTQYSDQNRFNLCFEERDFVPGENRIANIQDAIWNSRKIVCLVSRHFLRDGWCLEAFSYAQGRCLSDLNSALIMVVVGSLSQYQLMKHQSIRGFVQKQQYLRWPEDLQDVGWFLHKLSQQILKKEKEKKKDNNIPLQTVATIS
Sequence of Nucleotide-binding oligomerization domain-containing protein 2 (Q9HC29 whole entry, the tested form may be a part): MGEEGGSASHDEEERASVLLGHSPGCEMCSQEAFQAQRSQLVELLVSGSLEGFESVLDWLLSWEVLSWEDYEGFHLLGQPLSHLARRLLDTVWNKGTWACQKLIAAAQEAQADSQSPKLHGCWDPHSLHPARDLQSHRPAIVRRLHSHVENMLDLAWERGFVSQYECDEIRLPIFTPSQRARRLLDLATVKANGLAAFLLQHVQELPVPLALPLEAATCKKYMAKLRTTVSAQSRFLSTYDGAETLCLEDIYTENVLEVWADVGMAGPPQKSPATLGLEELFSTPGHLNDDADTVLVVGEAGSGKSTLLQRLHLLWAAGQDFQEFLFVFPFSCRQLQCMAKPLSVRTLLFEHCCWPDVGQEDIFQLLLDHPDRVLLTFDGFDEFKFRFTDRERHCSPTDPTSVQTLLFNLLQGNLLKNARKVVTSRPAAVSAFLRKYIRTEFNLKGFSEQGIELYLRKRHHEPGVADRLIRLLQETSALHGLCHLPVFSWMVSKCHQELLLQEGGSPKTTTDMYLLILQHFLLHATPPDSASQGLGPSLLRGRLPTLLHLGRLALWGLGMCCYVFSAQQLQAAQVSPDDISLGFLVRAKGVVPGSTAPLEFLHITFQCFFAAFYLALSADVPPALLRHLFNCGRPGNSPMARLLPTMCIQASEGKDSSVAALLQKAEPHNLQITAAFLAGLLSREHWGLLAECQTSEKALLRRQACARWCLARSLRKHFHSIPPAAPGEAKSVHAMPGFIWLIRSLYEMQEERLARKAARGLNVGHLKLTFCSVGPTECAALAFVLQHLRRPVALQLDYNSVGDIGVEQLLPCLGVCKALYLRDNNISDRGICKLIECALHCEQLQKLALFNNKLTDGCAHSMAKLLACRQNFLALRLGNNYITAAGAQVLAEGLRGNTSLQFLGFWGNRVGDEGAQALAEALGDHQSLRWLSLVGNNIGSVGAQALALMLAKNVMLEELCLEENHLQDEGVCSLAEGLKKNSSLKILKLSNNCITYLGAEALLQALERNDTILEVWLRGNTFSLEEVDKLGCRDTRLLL

CCCCCn1c(N)nc2c(C(F)(F)F)cccc21
EC50 (Toll-like receptor 8): Not Active | Activity [1]: inactive | Activity [2]: inactive

CCCCCn1c(N)nc2c(Cc3ccccc3)cccc21
EC50 (Toll-like receptor 8): Not Active | IC50 [3]: > 10 µM | Activity [1]: inactive | Activity [2]: inactive | IC50 [4]: > 10 µM

CCCCC1(O)C(N)=Nc2ccccc21 (configuration not stated)
EC50 (Toll-like receptor 8): Not Active | Activity [1]: inactive | Activity [2]: inactive

CCCCCn1c(N)nc2cnccc21
EC50 (Toll-like receptor 8): Not Active | Activity [1]: inactive | Activity [2]: inactive

CCCCCn1c(N)nc2c(F)cccc21
EC50 (Toll-like receptor 8): Not Active | Activity [1]: inactive | Activity [2]: inactive

CCCCOC(=O)n1c(N)nc2ccccc21
EC50 (Toll-like receptor 8): Not Active | Activity [1]: inactive | Activity [2]: inactive

CCCCCn1c(N)nc2c(C)cccc21
Activity [5]: inactive | Activity [1]: inactive | Activity [6]: Active | Activity [2]: inactive | Activity [7]: Active

CCCCCn1c(N)nc2c(Cl)cccc21
EC50 (Toll-like receptor 8): Not Active | Activity [1]: inactive | Activity [2]: inactive

CCCCCn1c(N)nc2cccnc21
EC50 (Toll-like receptor 8): Not Active | Activity [1]: inactive | Activity [2]: inactive

CCCCCn1c(N)nc2c(Br)cccc21
EC50 (Toll-like receptor 8): Not Active | Activity [1]: inactive | Activity [2]: inactive

CCCCCn1c(N)nc2c(OCc3ccccc3)cccc21
EC50 (Toll-like receptor 8): Not Active | IC50 [3]: > 10 µM | Activity [1]: inactive | Activity [2]: inactive | IC50 [4]: > 10 µM

Nc1nc2ccccc2n1Cc1ccccc1
EC50 (Toll-like receptor 8): Not Active | Activity [1]: inactive | Activity [2]: inactive

CCCCCn1c(N)nc2c([N+](=O)[O-])cccc21
EC50 (Toll-like receptor 8): Not Active | Activity [1]: inactive | Activity [2]: inactive

CCCCCn1c(N)nc2ccc3ccccc3c21
EC50 (Toll-like receptor 8): Not Active | IC50 [3]: > 10 µM | Activity [1]: inactive | Activity [2]: inactive | IC50 [4]: > 10 µM

CCCCC1C(N)=Nc2ccccc21.Cl (configuration not stated)
EC50 (Toll-like receptor 8): ND(Unstable) | Activity [1]: inactive | Activity [2]: inactive

NCc1cccc(Cn2c(N)nc3ccccc32)c1
EC50 (Toll-like receptor 8): Not Active | Activity [1]: inactive | Activity [2]: inactive

CCCCCn1c(NC(C)=O)nc2ccccc21
EC50 (Toll-like receptor 8): Not Active | IC50 [3]: > 10 µM | Activity [1]: inactive | Activity [2]: inactive | IC50 [4]: > 10 µM

CCCCCn1c(N)nc2ncccc21
EC50 (Toll-like receptor 8): Not Active | Activity [1]: inactive | Activity [2]: inactive

CCCCCn1c(N)nc2ccncc21
EC50 (Toll-like receptor 8): Not Active | Activity [1]: inactive | Activity [2]: inactive

CCCCCn1c(N)nc2c(-c3ccccc3)cccc21
EC50 (Toll-like receptor 8): Not Active | IC50 [3]: > 10 µM | Activity [1]: inactive | Activity [2]: inactive | IC50 [4]: > 10 µM

CCCCCn1c(N)nc2cc3ccccc3cc21
EC50 (Toll-like receptor 8): Not Active | IC50 [3]: > 10 µM | Activity [1]: inactive | Activity [2]: inactive | IC50 [4]: > 10 µM
